According to ChEMBL document CHEMBL1142158, “Antibacterial activity and mechanism of action of a novel anilinouracil-fluoroquinolone hybrid compound” (Antimicrob Agents Chemother, 2007):
Values after ≈ are worked out from the molar mass of the structure shown. Active and inactive are the calls of the source. The calls are words filed in the database; no cut-off is given here.

What was measured:
[1] = target: T1, DNA polymerase subunit gamma-1 (Homo sapiens, UniProt P54098); assay: Inhibition of human DNA polymerase gamma
T1 sequence (P54098 whole entry): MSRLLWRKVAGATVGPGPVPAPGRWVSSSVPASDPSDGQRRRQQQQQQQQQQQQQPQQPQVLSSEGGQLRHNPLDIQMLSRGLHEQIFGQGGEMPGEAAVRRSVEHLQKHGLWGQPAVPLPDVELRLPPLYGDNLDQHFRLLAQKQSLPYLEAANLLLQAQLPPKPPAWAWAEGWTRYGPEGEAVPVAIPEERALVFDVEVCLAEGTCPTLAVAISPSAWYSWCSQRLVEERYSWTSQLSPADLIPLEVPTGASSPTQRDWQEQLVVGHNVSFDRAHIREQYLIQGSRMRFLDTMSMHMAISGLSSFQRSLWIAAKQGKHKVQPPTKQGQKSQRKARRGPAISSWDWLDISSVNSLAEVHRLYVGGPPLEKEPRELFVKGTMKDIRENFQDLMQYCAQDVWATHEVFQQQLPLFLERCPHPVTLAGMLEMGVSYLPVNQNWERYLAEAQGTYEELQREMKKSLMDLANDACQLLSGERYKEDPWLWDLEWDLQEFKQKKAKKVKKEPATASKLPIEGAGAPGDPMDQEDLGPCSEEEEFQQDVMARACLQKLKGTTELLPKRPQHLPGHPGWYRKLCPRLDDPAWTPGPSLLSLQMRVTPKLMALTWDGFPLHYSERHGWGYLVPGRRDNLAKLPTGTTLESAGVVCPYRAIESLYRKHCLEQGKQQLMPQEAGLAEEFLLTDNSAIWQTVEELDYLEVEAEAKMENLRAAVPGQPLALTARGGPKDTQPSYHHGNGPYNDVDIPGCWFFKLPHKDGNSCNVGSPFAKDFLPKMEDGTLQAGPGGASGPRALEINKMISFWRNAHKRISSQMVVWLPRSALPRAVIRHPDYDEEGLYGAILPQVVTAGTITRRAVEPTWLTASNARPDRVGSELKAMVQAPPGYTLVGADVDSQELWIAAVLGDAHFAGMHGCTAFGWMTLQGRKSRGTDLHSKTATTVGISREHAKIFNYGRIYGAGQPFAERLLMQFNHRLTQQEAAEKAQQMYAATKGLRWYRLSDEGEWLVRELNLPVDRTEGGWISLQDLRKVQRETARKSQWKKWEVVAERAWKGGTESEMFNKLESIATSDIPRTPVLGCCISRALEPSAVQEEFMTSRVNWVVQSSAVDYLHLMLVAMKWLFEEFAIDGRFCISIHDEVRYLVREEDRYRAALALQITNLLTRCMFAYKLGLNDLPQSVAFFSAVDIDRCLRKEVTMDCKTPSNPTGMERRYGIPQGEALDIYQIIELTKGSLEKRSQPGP
Summary of the method: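 Calf thymus pol alpha or human pol gamma, 0.025 to 0.06 U, added to compound dilutions in reaction mixture; 25 min at 37°C; stopped with ice-cold 10% TCA/10 mM pyrophosphate; precipitated [3H]DNA collected on filters and counted. Ki values for dGTP-competitive inhibitors obtained by truncated assay lacking dGTP.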

[2] = Inhibition of Bacillus subtilis topoisomerase 4
[3] = Inhibition of Bacillus subtilis gyrase
[4] = tested on: Bacillus subtilis; assay: Antibacterial activity against Bacillus subtilis BD54; assay type: functional
[5] = tested on: Bacillus thuringiensis; assay: Antibacterial activity against Bacillus thuringiensis 33679; assay type: functional
[6] = tested on: Bacillus cereus; assay: Antibacterial activity against Bacillus cereus 4342; assay type: functional
[7] = tested on: Bacillus cereus; assay: Antibacterial activity against Bacillus cereus 6464; assay type: functional
[8] = tested on: Staphylococcus aureus; assay: Antibacterial activity against Staphylococcus aureus Smith 13709; assay type: functional
Summary of the method: (§1)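 Broth microdilution per CLSI with modified incubation. Log-phase cultures in cation-adjusted Mueller-Hinton broth, seeded at 1 x 10^5 CFU/ml. Compounds from DMSO stocks, 1% DMSO final. Incubated 37°C, 16 to 20 h, shaken. Growth read as OD600. MIC is the lowest concentration with no apparent growth. Run in quadruplicate; highest value reported.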

[9] = tested on: Bacillus thuringiensis; assay: Antibacterial activity against Bacillus thuringiensis 10792; assay type: functional
[10] = tested on: Bacillus anthracis; assay: Antibacterial activity against Bacillus anthracis Sterne; assay type: functional
[11] = tested on: Staphylococcus aureus; assay: Antibacterial activity against Staphylococcus aureus 25923; assay type: functional; summary of the method: as §1
[12] = tested on: Staphylococcus aureus; assay: Antibacterial activity against Staphylococcus aureus 1081; assay type: functional; summary of the method: as §1
[13] = tested on: Staphylococcus aureus; assay: Antibacterial activity against methicillin-resistant Staphylococcus aureus 1094; assay type: functional; summary of the method: as §1
[14] = tested on: Staphylococcus aureus; assay: Antibacterial activity against methicillin-resistant Staphylococcus aureus B42876; assay type: functional; summary of the method: as §1
[15] = tested on: Staphylococcus aureus; assay: Antibacterial activity against methicillin-resistant Staphylococcus aureus 1123; assay type: functional; summary of the method: as §1
[16] = tested on: Staphylococcus aureus; assay: Antibacterial activity against methicillin-resistant Staphylococcus aureus 1132; assay type: functional; summary of the method: as §1
[17] = tested on: Staphylococcus aureus; assay: Antibacterial activity against mupirocin-sensitive Staphylococcus aureus 2529; assay type: functional
[18] = tested on: Staphylococcus aureus; assay: Antibacterial activity against mupirocin-resistant Staphylococcus aureus 777; assay type: functional; summary of the method: as §1
[19] = tested on: Enterococcus faecalis; assay: Antibacterial activity against Enterococcus faecalis 29212; assay type: functional; summary of the method: as §1
[20] = tested on: Enterococcus faecalis; assay: Antibacterial activity against vancomycin-resistant Enterococcus faecalis 700802; assay type: functional; summary of the method: as §1
[21] = tested on: Enterococcus faecalis; assay: Antibacterial activity against vancomycin-resistant Enterococcus faecalis 51575; assay type: functional; summary of the method: as §1
[22] = tested on: Enterococcus faecalis; assay: Antibacterial activity against vancomycin-resistant Enterococcus faecalis 51299; assay type: functional; summary of the method: as §1
[23] = tested on: Enterococcus faecium; assay: Antibacterial activity against Enterococcus faecium 19434; assay type: functional; summary of the method: as §1
[24] = tested on: Enterococcus faecium; assay: Antibacterial activity against vancomycin-resistant Enterococcus faecium B42762; assay type: functional; summary of the method: as §1
[25] = tested on: Enterococcus faecium; assay: Antibacterial activity against vancomycin-resistant Enterococcus faecium 1644; assay type: functional; summary of the method: as §1
[26] = tested on: Enterococcus faecium; assay: Antibacterial activity against vancomycin and linezolid-resistant Enterococcus faecium F118; assay type: functional; summary of the method: as §1
[27] = tested on: Streptococcus pneumoniae; assay: Antibacterial activity against Streptococcus pneumoniae 49619; assay type: functional
Summary of the method: (§2)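 Streptococci tested by CLSI broth microdilution in Mueller-Hinton broth with 5% defibrinated horse blood, log-phase inoculum at 1 x 10^5 CFU/ml. Incubated 37°C with shaking, 16 to 20 h, in 5% humidified CO2. Compounds at 1% DMSO final. MIC is the lowest concentration without growth by OD600. Quadruplicate; highest MIC reported.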

[28] = tested on: Streptococcus pneumoniae; assay: Antibacterial activity against penicillin-resistant Streptococcus pneumoniae 700670; assay type: functional; summary of the method: as §2
[29] = tested on: Streptococcus pneumoniae; assay: Antibacterial activity against penicillin-resistant Streptococcus pneumoniae 700674; assay type: functional; summary of the method: as §2
[30] = tested on: Streptococcus pneumoniae; assay: Antibacterial activity against penicillin-resistant Streptococcus pneumoniae 700671; assay type: functional; summary of the method: as §2
[31] = tested on: Streptococcus pneumoniae; assay: Antibacterial activity against penicillin-resistant Streptococcus pneumoniae 700673; assay type: functional; summary of the method: as §2
[32] = tested on: Streptococcus pneumoniae; assay: Antibacterial activity against penicillin-resistant Streptococcus pneumoniae 700677; assay type: functional; summary of the method: as §2
[33] = tested on: Streptococcus pyogenes; assay: Antibacterial activity against Streptococcus pyogenes 12344; assay type: functional
[34] = tested on: Escherichia coli; assay: Antibacterial activity against Escherichia coli J53; assay type: functional
[35] = tested on: Escherichia coli; assay: Antibacterial activity against ciprofloxacin-resistant Escherichia coli XL1-Blue; assay type: functional; summary of the method: as §1
[36] = tested on: Klebsiella pneumoniae; assay: Antibacterial activity against Klebsiella pneumoniae 5657; assay type: functional
[37] = tested on: Stenotrophomonas maltophilia; assay: Antibacterial activity against Stenotrophomonas maltophilia 13637; assay type: functional
[38] = tested on: Pseudomonas aeruginosa; assay: Antibacterial activity against Pseudomonas aeruginosa 27853; assay type: functional
[39] = tested on: Bacillus subtilis; assay: Inhibition of DNA synthesis in Bacillus subtilis BD54; assay type: functional, organism-based
Summary of the method: (§3)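 B. subtilis BD54 grown to log phase in C plus 50 medium; compound in DMSO added with [8-3H]adenine at time zero, at 5x or 1x MIC; samples over time. DNA = alkali-insensitive TCA-insoluble label; RNA = total TCA-insoluble minus DNA. Effect judged against diluent-control incorporation.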

[40] = tested on: Bacillus subtilis; assay: Inhibition of RNA synthesis in Bacillus subtilis BD54; assay type: functional, organism-based; summary of the method: as §3
[41] = tested on: Bacillus subtilis; assay: Inhibition of protein synthesis in Bacillus subtilis BD54; assay type: functional, organism-based
Summary of the method: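 Log-phase B. subtilis BD54 in C plus 50 medium; compound in DMSO (5x or 1x MIC) and L-[4,5-3H]leucine added together at time zero; samples taken at intervals. Protein synthesis measured as TCA-precipitable radioactivity, compared with diluent-control incorporation.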

[42] = tested on: Staphylococcus aureus; assay: Antibacterial activity against HB-EMAU-resistant Staphylococcus aureus Smith; assay type: functional; summary of the method: as §1
[43] = tested on: Staphylococcus aureus; assay: Antibacterial activity against ciprofloxacin-resistant Staphylococcus aureus Smith; assay type: functional; summary of the method: as §1
[44] = tested on: Staphylococcus aureus; assay: Antibacterial activity against HB-EMAU-resistant and ciprofloxacin-resistant Staphylococcus aureus Smith; assay type: functional; summary of the method: as §1
[45] = Cytotoxicity against human MRC5 cells; assay type: cell-based
Summary of the method: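 MRC-5 human diploid fibroblasts, 4 x 10^3 cells per well, exposed to compound from DMSO stock (final 1%) in minimal essential medium with 10% fetal calf serum for 72 h at 37°C beside a DMSO-only control.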

[46] = tested on: Staphylococcus aureus; assay: Antibacterial activity against Staphylococcus aureus Smith in presence of 10% FCS; assay type: functional

SMILES: CCc1cc(Nc2cc(=O)n(CCCCO)c(=O)[nH]2)ccc1C
- Ki [1]: > 1010 µM
- IC50 [2]: > 500 µM
- IC50 [3]: > 500 µM
- MIC [4]: 1.25 µg/mL (≈ 3.94 µM)
- MIC [5]: 2.5 µg/mL (≈ 7.88 µM)
- MIC [6]: 1.25 µg/mL (≈ 3.94 µM)
- MIC [7]: 1.25 µg/mL (≈ 3.94 µM)
- MIC [8]: 5 µg/mL (≈ 15.8 µM)
- MIC [9]: 1.25 µg/mL (≈ 3.94 µM)
- MIC [10]: 2.5 µg/mL (≈ 7.88 µM)
- MIC [11]: 5 µg/mL (≈ 15.8 µM)
- MIC [12]: 5 µg/mL (≈ 15.8 µM)
- MIC [13]: 5 µg/mL (≈ 15.8 µM)
- MIC [14]: 5 µg/mL (≈ 15.8 µM)
- MIC [15]: 5 µg/mL (≈ 15.8 µM)
- MIC [16]: 5 µg/mL (≈ 15.8 µM)
- MIC [17]: 20 µg/mL (≈ 63 µM)
- MIC [18]: 10 µg/mL (≈ 31.5 µM)
- MIC [19]: 5 µg/mL (≈ 15.8 µM)
- MIC [20]: 5 µg/mL (≈ 15.8 µM)
- MIC [21]: 5 µg/mL (≈ 15.8 µM)
- MIC [22]: 5 µg/mL (≈ 15.8 µM)
- MIC [23]: 5 µg/mL (≈ 15.8 µM)
- MIC [24]: 5 µg/mL (≈ 15.8 µM)
- MIC [25]: 2.5 µg/mL (≈ 7.88 µM)
- MIC [26]: 10 µg/mL (≈ 31.5 µM)
- MIC [27]: 2.5 µg/mL (≈ 7.88 µM)
- MIC [28]: 5 µg/mL (≈ 15.8 µM)
- MIC [29]: 5 µg/mL (≈ 15.8 µM)
- MIC [30]: 2.5 µg/mL (≈ 7.88 µM)
- MIC [31]: 2.5 µg/mL (≈ 7.88 µM)
- MIC [32]: 2.5 µg/mL (≈ 7.88 µM)
- MIC [33]: 1.25 µg/mL (≈ 3.94 µM)
- MIC [34]: > 80 µg/mL
- MIC [35]: > 80 µg/mL
- MIC [36]: > 80 µg/mL
- MIC [37]: > 80 µg/mL
- MIC [38]: > 80 µg/mL
- Activity [39]: Active
- Activity [40]: inactive
- Activity [41]: inactive
- MIC [42]: > 80 µg/mL
- MIC [43]: 5 µg/mL (≈ 15.8 µM)
- MIC [44]: > 80 µg/mL
- CC50 [45]: 46 µg/mL (≈ 145 µM)
- MIC [46]: 20 µg/mL
